# pIC50: −log10 of the molar value.
# How the values were obtained:
# [1] = biological target: Glycogen synthase kinase-3 (Homo sapiens, UniProt P49840+P49841); test: Inhibition of GSK3alpha/beta in presence of 15 uM ATP; format: protein assay
# In short: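 Assayed against GSK-3α/β using GS-1 peptide as substrate, final ATP 15 μM; conditions otherwise follow earlier published method.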
# [2] = biological target: Cyclin-dependent kinase 5/CDK5 activator 1 (Homo sapiens, UniProt Q00535); test: Inhibition of CDK5/p25 in presence of 15 uM ATP; format: protein-complex assay
# Sequence of Cyclin-dependent kinase 5/CDK5 activator 1 (Q00535 whole entry): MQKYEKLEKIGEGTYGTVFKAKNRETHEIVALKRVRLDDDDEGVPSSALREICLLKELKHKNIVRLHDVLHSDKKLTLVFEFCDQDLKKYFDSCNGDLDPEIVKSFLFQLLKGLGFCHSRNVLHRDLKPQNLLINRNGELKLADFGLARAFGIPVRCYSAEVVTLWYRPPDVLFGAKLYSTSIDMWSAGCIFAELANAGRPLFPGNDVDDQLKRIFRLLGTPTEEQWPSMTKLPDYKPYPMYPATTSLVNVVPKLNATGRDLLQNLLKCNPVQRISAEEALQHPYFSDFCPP
# Sequence of Cyclin-dependent kinase 5/CDK5 activator 1 (Q15078 whole entry, further chain): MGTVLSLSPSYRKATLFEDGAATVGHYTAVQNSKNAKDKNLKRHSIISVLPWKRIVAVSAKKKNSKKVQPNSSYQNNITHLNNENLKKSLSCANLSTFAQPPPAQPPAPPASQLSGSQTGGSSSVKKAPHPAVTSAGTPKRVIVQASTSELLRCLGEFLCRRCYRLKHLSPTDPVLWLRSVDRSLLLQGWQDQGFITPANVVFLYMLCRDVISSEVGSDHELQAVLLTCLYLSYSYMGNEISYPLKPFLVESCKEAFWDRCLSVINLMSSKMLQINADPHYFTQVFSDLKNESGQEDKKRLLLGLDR
# In short: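 Kinase activity assayed with histone H1 as protein substrate and ATP at 15 μM final; procedure otherwise as previously described.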
# [3] = biological target: Cyclin-dependent kinase 1/cyclin B (Homo sapiens, UniProt P06493); test: Inhibition of CDK1/cyclinB in presence of 15 uM ATP; format: protein-complex assay
IC50 [1],pIC50 [2],pIC50 [3],SMILES
7.2 µM,,,CCn1cnc2ccc3nc(C(=N)NC(C)C)sc3c2c1=O
4.2 µM,< 4.00,< 4.00,CCn1cnc2ccc3nc(C4=NCCN4)sc3c2c1=O
0.56 µM,5.40,5.00,CC(C)n1cnc2ccc3nc(C(=N)NCCN(C)C)sc3c2c1=O
> 10 µM,< 5.00,< 5.00,CC(C)CCn1cnc2ccc3nc(C4=NCCN4)sc3c2c1=O
1.3 µM,,,CCn1cnc2ccc3nc(C(=N)NCCN(C)C)sc3c2c1=O
1.6 µM,< 4.00,< 4.00,CCCn1cnc2ccc3nc(C4=NCCN4)sc3c2c1=O
4.6 µM,< 4.00,4.07,CC(C)Cn1cnc2ccc3nc(C4=NCCN4)sc3c2c1=O
> 10 µM,< 5.00,,O=c1c2c(ccc3nc(C4=NCCN4)sc32)ncn1Cc1ccccc1
> 10 µM,,< 5.00,COc1ccc(Cn2cnc3ccc4nc(C5=NCCN5)sc4c3c2=O)cc1
9.4 µM,,,CC(C)NC(=N)c1nc2ccc3ncn(C(C)C)c(=O)c3c2s1
1.6 µM,< 4.00,< 4.00,CC(C)n1cnc2ccc3nc(C4=NCCN4)sc3c2c1=O
